According to paper PMC9007039 (Journal of medicinal chemistry, 2021):

Molecular target: GPC3 (Homo sapiens, UniProt P51654)
Assay type: cell-based
Conditions: Hep3B cells, 5 µM peptide, confocal microscopy
Procedure, shortened: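 Hep3B cells were seeded at ~70% confluence in EMEM with 10% FBS and no antibiotics. They were transfected with 5 nmol of each of three GPC3 siRNAs or a negative-control siRNA using a lipofection reagent. Knockdown was confirmed by anti-GPC3 Western blot with GAPDH as loading control. Cells were methanol-fixed and stained with 5 µM IRDye800-labelled peptide for 5 min at RT, plus anti-GPC3 and AF488 secondary. Intensities were quantified from confocal images.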

Chain of GPC3 (P51654 25-580): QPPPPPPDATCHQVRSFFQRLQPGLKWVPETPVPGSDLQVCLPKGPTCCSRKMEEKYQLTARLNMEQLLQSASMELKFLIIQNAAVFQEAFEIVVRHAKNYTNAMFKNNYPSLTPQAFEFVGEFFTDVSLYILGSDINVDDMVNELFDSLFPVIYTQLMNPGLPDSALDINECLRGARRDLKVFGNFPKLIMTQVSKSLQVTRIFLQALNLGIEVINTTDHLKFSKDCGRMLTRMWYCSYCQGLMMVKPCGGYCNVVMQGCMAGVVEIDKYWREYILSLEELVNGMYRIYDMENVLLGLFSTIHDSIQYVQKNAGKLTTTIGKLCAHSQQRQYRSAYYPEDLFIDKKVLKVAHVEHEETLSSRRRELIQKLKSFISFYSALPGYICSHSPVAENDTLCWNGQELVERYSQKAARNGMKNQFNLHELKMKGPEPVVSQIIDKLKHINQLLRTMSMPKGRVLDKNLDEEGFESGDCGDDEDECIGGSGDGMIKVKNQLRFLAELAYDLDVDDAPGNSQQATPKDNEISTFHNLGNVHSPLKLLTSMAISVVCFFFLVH

FEAEHNLALQTL [FEA*-IRDye800]
difference in fluorescence intensity siCL versus siGPC3 cells, all 3 siRNAs: non-significant difference
